Reference: ChEMBL document CHEMBL4689842, “EUbOPEN Chemogenomics Library wave 1” (2021)

Tested on: U2OS
Experiment: Multiplex assay against U2OS
Format: toxicity, cell-based
Conditions: human
In short: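 Live cells were stained at seeding with Hoechst33342, BioTracker Green Microtubule Cytoskeleton Dye, MitoTracker Red and Annexin V Alexa Fluor 680. Following compound addition, they were imaged on a CQ1 microscope at 37°C and 5% CO2 and gated by CellPathfinder machine learning into Hoechst high-intensity objects or normal cells, with normal cells split into healthy, pyknosed or fragmented nuclei and pyknosed cells into mitotic or apoptotic. Tubulin, mitochondrial-mass and membrane-permeability phenotypes are per cents of healthy-nucleus cells.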

[1] = 12 h, 1 µM, compound concentration 1 uM, replicate 1
[2] = 12 h, 1 µM, compound concentration 1 uM, replicate 2
[3] = 12 h, 10 µM, compound concentration 10 uM, replicate 1
[4] = 12 h, 10 µM, compound concentration 10 uM, replicate 2
[5] = 24 h, 1 µM, compound concentration 1 uM, replicate 1
[6] = 24 h, 1 µM, compound concentration 1 uM, replicate 2
[7] = 24 h, 10 µM, compound concentration 10 uM, replicate 1
[8] = 24 h, 10 µM, compound concentration 10 uM, replicate 2
[9] = 48 h, 1 µM, compound concentration 1 uM, replicate 1
[10] = 48 h, 1 µM, compound concentration 1 uM, replicate 2
[11] = 48 h, 10 µM, compound concentration 10 uM, replicate 1
[12] = 48 h, 10 µM, compound concentration 10 uM, replicate 2

Cc1csc2c(N[C@@H](C)CN3CCN(S(=O)(=O)c4ccc(Cl)c(Cl)c4)CC3)ncnc12
Population Apoptotic (%) [1]: 70% | Population Fragmented Nuclei (%) [1]: 14% | Population Healthy Nuclei (%) [1]: 66% | Population Hoechst High Intensity Objects (%) [1]: 8% | Population Membrane Permeable-Phenotype (%) [1]: 4% | Population Mitochondria Different-Phenotype (%) [1]: 31% | Population Mitotic Cells (%) [1]: 30% | Population Normal (%) [1]: 91% | Population Pyknosed Nuclei (%) [1]: 19% | Population Tubulin-Different-Phenotype (%) [1]: 50% | Total Cell Count [1]: 158 | Population Apoptotic (%) [2]: 16% | Population Fragmented Nuclei (%) [2]: 5% | Population Healthy Nuclei (%) [2]: 84% | Population Hoechst High Intensity Objects (%) [2]: 5% | Population Membrane Permeable-Phenotype (%) [2]: 6% | Population Mitochondria Different-Phenotype (%) [2]: 33% | Population Mitotic Cells (%) [2]: 83% | Population Normal (%) [2]: 95% | Population Pyknosed Nuclei (%) [2]: 10% | Population Tubulin-Different-Phenotype (%) [2]: 47% | Total Cell Count [2]: 48 | Population Apoptotic (%) [3]: 53% | Population Fragmented Nuclei (%) [3]: 15% | Population Healthy Nuclei (%) [3]: 57% | Population Hoechst High Intensity Objects (%) [3]: 9% | Population Membrane Permeable-Phenotype (%) [3]: 55% | Population Mitochondria Different-Phenotype (%) [3]: 100% | Population Mitotic Cells (%) [3]: 46% | Population Normal (%) [3]: 90% | Population Pyknosed Nuclei (%) [3]: 27% | Population Tubulin-Different-Phenotype (%) [3]: 100% | Total Cell Count [3]: 114 | Population Apoptotic (%) [4]: 75% | Population Fragmented Nuclei (%) [4]: 12% | Population Healthy Nuclei (%) [4]: 67% | Population Hoechst High Intensity Objects (%) [4]: 4% | Population Membrane Permeable-Phenotype (%) [4]: 56% | Population Mitochondria Different-Phenotype (%) [4]: 98% | Population Mitotic Cells (%) [4]: 25% | Population Normal (%) [4]: 95% | Population Pyknosed Nuclei (%) [4]: 19% | Population Tubulin-Different-Phenotype (%) [4]: 98% | Total Cell Count [4]: 60 | Population Apoptotic (%) [5]: 73% | Population Fragmented Nuclei (%) [5]: 7% | Population Healthy Nuclei (%) [5]: 78% | Population Hoechst High Intensity Objects (%) [5]: 8% | Population Membrane Permeable-Phenotype (%) [5]: 10% | Population Mitochondria Different-Phenotype (%) [5]: 27% | Population Mitotic Cells (%) [5]: 26% | Population Normal (%) [5]: 91% | Population Pyknosed Nuclei (%) [5]: 13% | Population Tubulin-Different-Phenotype (%) [5]: 45% | Total Cell Count [5]: 175 | Population Apoptotic (%) [6]: 60% | Population Fragmented Nuclei (%) [6]: 11% | Population Healthy Nuclei (%) [6]: 73% | Population Hoechst High Intensity Objects (%) [6]: 4% | Population Membrane Permeable-Phenotype (%) [6]: 11% | Population Mitochondria Different-Phenotype (%) [6]: 25% | Population Mitotic Cells (%) [6]: 40% | Population Normal (%) [6]: 95% | Population Pyknosed Nuclei (%) [6]: 14% | Population Tubulin-Different-Phenotype (%) [6]: 23% | Total Cell Count [6]: 64 | Population Apoptotic (%) [7]: 95% | Population Fragmented Nuclei (%) [7]: 18% | Population Healthy Nuclei (%) [7]: 44% | Population Hoechst High Intensity Objects (%) [7]: 5% | Population Membrane Permeable-Phenotype (%) [7]: 75% | Population Mitochondria Different-Phenotype (%) [7]: 100% | Population Mitotic Cells (%) [7]: 4% | Population Normal (%) [7]: 94% | Population Pyknosed Nuclei (%) [7]: 36% | Population Tubulin-Different-Phenotype (%) [7]: 100% | Total Cell Count [7]: 119 | Population Apoptotic (%) [8]: 80% | Population Fragmented Nuclei (%) [8]: 15% | Population Healthy Nuclei (%) [8]: 57% | Population Hoechst High Intensity Objects (%) [8]: 4% | Population Membrane Permeable-Phenotype (%) [8]: 80% | Population Mitochondria Different-Phenotype (%) [8]: 97% | Population Mitotic Cells (%) [8]: 19% | Population Normal (%) [8]: 95% | Population Pyknosed Nuclei (%) [8]: 26% | Population Tubulin-Different-Phenotype (%) [8]: 97% | Total Cell Count [8]: 72 | Population Apoptotic (%) [9]: 77% | Population Fragmented Nuclei (%) [9]: 8% | Population Healthy Nuclei (%) [9]: 79% | Population Hoechst High Intensity Objects (%) [9]: 3% | Population Membrane Permeable-Phenotype (%) [9]: 8% | Population Mitochondria Different-Phenotype (%) [9]: 16% | Population Mitotic Cells (%) [9]: 22% | Population Normal (%) [9]: 96% | Population Pyknosed Nuclei (%) [9]: 11% | Population Tubulin-Different-Phenotype (%) [9]: 30% | Total Cell Count [9]: 243 | Population Apoptotic (%) [10]: 25% | Population Fragmented Nuclei (%) [10]: 12% | Population Healthy Nuclei (%) [10]: 82% | Population Hoechst High Intensity Objects (%) [10]: 4% | Population Mitochondria Different-Phenotype (%) [10]: 12% | Population Mitotic Cells (%) [10]: 75% | Population Normal (%) [10]: 95% | Population Pyknosed Nuclei (%) [10]: 4% | Population Tubulin-Different-Phenotype (%) [10]: 20% | Total Cell Count [10]: 89 | Population Apoptotic (%) [11]: 87% | Population Fragmented Nuclei (%) [11]: 25% | Population Healthy Nuclei (%) [11]: 30% | Population Hoechst High Intensity Objects (%) [11]: 8% | Population Membrane Permeable-Phenotype (%) [11]: 78% | Population Mitochondria Different-Phenotype (%) [11]: 96% | Population Mitotic Cells (%) [11]: 12% | Population Normal (%) [11]: 91% | Population Pyknosed Nuclei (%) [11]: 43% | Population Tubulin-Different-Phenotype (%) [11]: 100% | Total Cell Count [11]: 159 | Population Apoptotic (%) [12]: 92% | Population Fragmented Nuclei (%) [12]: 15% | Population Healthy Nuclei (%) [12]: 50% | Population Hoechst High Intensity Objects (%) [12]: 7% | Population Membrane Permeable-Phenotype (%) [12]: 84% | Population Mitochondria Different-Phenotype (%) [12]: 97% | Population Mitotic Cells (%) [12]: 7% | Population Normal (%) [12]: 92% | Population Pyknosed Nuclei (%) [12]: 34% | Population Tubulin-Different-Phenotype (%) [12]: 97% | Total Cell Count [12]: 91

CCN(CC)CCCCNc1ncc2cc(-c3cc(OC)cc(OC)c3)c(NC(=O)NC(C)(C)C)nc2n1 [PD-173074]
Population Apoptotic (%) [1]: 53% | Population Fragmented Nuclei (%) [1]: 27% | Population Healthy Nuclei (%) [1]: 4% | Population Hoechst High Intensity Objects (%) [1]: 56% | Population Membrane Permeable-Phenotype (%) [1]: 66% | Population Mitochondria Different-Phenotype (%) [1]: 16% | Population Mitotic Cells (%) [1]: 46% | Population Normal (%) [1]: 43% | Population Pyknosed Nuclei (%) [1]: 67% | Population Tubulin-Different-Phenotype (%) [1]: 33% | Total Cell Count [1]: 280 | Population Apoptotic (%) [2]: 54% | Population Fragmented Nuclei (%) [2]: 31% | Population Healthy Nuclei (%) [2]: 11% | Population Hoechst High Intensity Objects (%) [2]: 55% | Population Membrane Permeable-Phenotype (%) [2]: 64% | Population Mitochondria Different-Phenotype (%) [2]: 29% | Population Mitotic Cells (%) [2]: 45% | Population Normal (%) [2]: 44% | Population Pyknosed Nuclei (%) [2]: 57% | Population Tubulin-Different-Phenotype (%) [2]: 47% | Total Cell Count [2]: 186 | Population Fragmented Nuclei (%) [3]: 20% | Population Healthy Nuclei (%) [3]: 52% | Population Hoechst High Intensity Objects (%) [3]: 19% | Population Membrane Permeable-Phenotype (%) [3]: 39% | Population Mitochondria Different-Phenotype (%) [3]: 27% | Population Normal (%) [3]: 80% | Population Pyknosed Nuclei (%) [3]: 26% | Population Tubulin-Different-Phenotype (%) [3]: 92% | Total Cell Count [3]: 206 | Population Apoptotic (%) [4]: 21% | Population Fragmented Nuclei (%) [4]: 33% | Population Healthy Nuclei (%) [4]: 34% | Population Hoechst High Intensity Objects (%) [4]: 30% | Population Membrane Permeable-Phenotype (%) [4]: 37% | Population Mitochondria Different-Phenotype (%) [4]: 51% | Population Mitotic Cells (%) [4]: 78% | Population Normal (%) [4]: 69% | Population Pyknosed Nuclei (%) [4]: 31% | Population Tubulin-Different-Phenotype (%) [4]: 73% | Total Cell Count [4]: 129 | Population Apoptotic (%) [5]: 70% | Population Fragmented Nuclei (%) [5]: 17% | Population Healthy Nuclei (%) [5]: 8% | Population Hoechst High Intensity Objects (%) [5]: 60% | Population Membrane Permeable-Phenotype (%) [5]: 71% | Population Mitochondria Different-Phenotype (%) [5]: 28% | Population Mitotic Cells (%) [5]: 29% | Population Normal (%) [5]: 39% | Population Pyknosed Nuclei (%) [5]: 74% | Population Tubulin-Different-Phenotype (%) [5]: 57% | Total Cell Count [5]: 298 | Population Apoptotic (%) [6]: 71% | Population Fragmented Nuclei (%) [6]: 30% | Population Healthy Nuclei (%) [6]: 15% | Population Hoechst High Intensity Objects (%) [6]: 63% | Population Membrane Permeable-Phenotype (%) [6]: 84% | Population Mitochondria Different-Phenotype (%) [6]: 38% | Population Mitotic Cells (%) [6]: 28% | Population Normal (%) [6]: 36% | Population Pyknosed Nuclei (%) [6]: 53% | Population Tubulin-Different-Phenotype (%) [6]: 69% | Total Cell Count [6]: 168 | Population Apoptotic (%) [7]: 35% | Population Fragmented Nuclei (%) [7]: 16% | Population Healthy Nuclei (%) [7]: 54% | Population Hoechst High Intensity Objects (%) [7]: 17% | Population Membrane Permeable-Phenotype (%) [7]: 20% | Population Mitochondria Different-Phenotype (%) [7]: 48% | Population Mitotic Cells (%) [7]: 64% | Population Normal (%) [7]: 82% | Population Pyknosed Nuclei (%) [7]: 29% | Population Tubulin-Different-Phenotype (%) [7]: 74% | Total Cell Count [7]: 202 | Population Apoptotic (%) [8]: 45% | Population Fragmented Nuclei (%) [8]: 26% | Population Healthy Nuclei (%) [8]: 33% | Population Hoechst High Intensity Objects (%) [8]: 21% | Population Membrane Permeable-Phenotype (%) [8]: 18% | Population Mitochondria Different-Phenotype (%) [8]: 52% | Population Mitotic Cells (%) [8]: 54% | Population Normal (%) [8]: 78% | Population Pyknosed Nuclei (%) [8]: 40% | Population Tubulin-Different-Phenotype (%) [8]: 59% | Total Cell Count [8]: 113
